Experiments:
[1] = test system: UACC-903; assay: Cytotoxicity against human UACC-903 cells assessed as decrease in cell viability after 24 hrs by MTS assay; format: functional, cell-based
Outline: (§1)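 Cells in DMEM with 10% FBS at 37 °C and 5% CO2 were plated at 5×10^3 per well and grown 24 h. They were then exposed 24 or 72 h to 0.5, 1, 5, 10, 25 and 50 µM, with final DMSO 0.5% and DMSO controls. MTS/PMS was added for 4 h at 37 °C. A492 was read with the medium blank subtracted and expressed as % of control. IC50 was taken from three independent experiments (mean ± S.E.).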

[2] = test system: A375-S2; assay: Cytotoxicity against human A375-S2 cells assessed as decrease in cell viability after 24 hrs by MTS assay; format: functional, cell-based; outline: as §1
[3] = test system: 1205Lu; assay: Cytotoxicity against human 1205 Lu cells assessed as decrease in cell viability after 24 hrs by MTS assay; format: functional, cell-based; outline: as §1
[4] = test system: UACC-903; assay: Cytotoxicity against human UACC-903 cells assessed as decrease in cell viability after 72 hrs by MTS assay; format: functional, cell-based; outline: as §1
[5] = test system: A375-S2; assay: Cytotoxicity against human A375-S2 cells assessed as decrease in cell viability after 72 hrs by MTS assay; format: functional, cell-based; outline: as §1
[6] = test system: 1205Lu; assay: Cytotoxicity against human 1205 Lu cells assessed as decrease in cell viability after 72 hrs by MTS assay; format: functional, cell-based; outline: as §1
[7] = test system: UACC-903; assay: Cytotoxicity against human UACC-903 cells after 24 hrs by MTS assay; format: functional, cell-based; conditions: UACC-903, 24 h; outline: as §1
[8] = Cytotoxicity against human A375-S2 cells after 24 hrs by MTS assay; format: functional, cell-based; conditions: A375-S2, 24 h; outline: as §1
[9] = Cytotoxicity against human SK-MEL-37 cells after 24 hrs by MTS assay; format: functional, cell-based; outline: as §1
[10] = Cytotoxicity against human 1205 Lu cells after 24 hrs by MTS assay; format: functional, cell-based; outline: as §1
[11] = test system: UACC-903; assay: Cytotoxicity against human UACC-903 cells after 72 hrs by MTS assay; format: functional, cell-based; conditions: UACC-903, 72 h; outline: as §1
[12] = Cytotoxicity against human A375-S2 cells after 72 hrs by MTS assay; format: functional, cell-based; conditions: A375-S2, 72 h; outline: as §1
[13] = Cytotoxicity against human SK-MEL-37 cells after 72 hrs by MTS assay; format: functional, cell-based; outline: as §1
[14] = Cytotoxicity against human 1205 Lu cells after 72 hrs by MTS assay; format: functional, cell-based; outline: as §1
[15] = test system: UACC-903; assay: Induction of apoptosis in human UACC-903 cells assessed as early apoptotic cells at 1 uM after 24 hrs using annexin-V-PE/7-AAD double staining by flow cytometry; format: functional
Outline: (§2)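 UACC 903 cells were exposed 24 h at 37 °C to 1, 5 or 25 µM, with DMSO as control. Cells were harvested, washed twice in cold PBS and resuspended at 1×10^6 cells/mL in binding buffer. They were stained with 7-AAD plus PE Annexin V for 20 min at room temperature in the dark and run by flow cytometry within 1 h. Gating: double-negative live, 7-AAD+ dead, Annexin V+/7-AAD− early apoptotic. Three separate experiments.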

[16] = test system: UACC-903; assay: Induction of apoptosis in human UACC-903 cells assessed as late apoptotic cells at 1 uM after 24 hrs using annexin-V-PE/7-AAD double staining by flow cytometry; format: functional; outline: as §2
[17] = test system: UACC-903; assay: Induction of apoptosis in human UACC-903 cells assessed as non-viable cells at 1 uM after 24 hrs using annexin-V-PE/7-AAD double staining by flow cytometry; format: functional; outline: as §2
[18] = test system: UACC-903; assay: Induction of apoptosis in human UACC-903 cells assessed as viable cells at 1 uM after 24 hrs using annexin-V-PE/7-AAD double staining by flow cytometry; format: functional; conditions: UACC-903, 24 h, read-out: Activity; outline: as §2
[19] = test system: UACC-903; assay: Induction of apoptosis in human UACC-903 cells assessed as early apoptotic cells at 5 uM after 24 hrs using annexin-V-PE/7-AAD double staining by flow cytometry; format: functional; outline: as §2
[20] = test system: UACC-903; assay: Induction of apoptosis in human UACC-903 cells assessed as late apoptotic cells at 5 uM after 24 hrs using annexin-V-PE/7-AAD double staining by flow cytometry; format: functional; outline: as §2
[21] = test system: UACC-903; assay: Induction of apoptosis in human UACC-903 cells assessed as non-viable cells at 5 uM after 24 hrs using annexin-V-PE/7-AAD double staining by flow cytometry; format: functional; outline: as §2
[22] = test system: UACC-903; assay: Induction of apoptosis in human UACC-903 cells assessed as viable cells at 5 uM after 24 hrs using annexin-V-PE/7-AAD double staining by flow cytometry; format: functional; conditions: UACC-903, 24 h, read-out: Activity; outline: as §2
[23] = test system: UACC-903; assay: Induction of apoptosis in human UACC-903 cells assessed as early apoptotic cells at 25 uM after 24 hrs using annexin-V-PE/7-AAD double staining by flow cytometry; format: functional; outline: as §2
[24] = test system: UACC-903; assay: Induction of apoptosis in human UACC-903 cells assessed as late apoptotic cells at 25 uM after 24 hrs using annexin-V-PE/7-AAD double staining by flow cytometry; format: functional; outline: as §2
[25] = test system: UACC-903; assay: Induction of apoptosis in human UACC-903 cells assessed as non-viable cells at 25 uM after 24 hrs using annexin-V-PE/7-AAD double staining by flow cytometry; format: functional; outline: as §2
[26] = test system: UACC-903; assay: Induction of apoptosis in human UACC-903 cells assessed as viable cells at 25 uM after 24 hrs using annexin-V-PE/7-AAD double staining by flow cytometry; format: functional; conditions: UACC-903, 24 h, read-out: Activity; outline: as §2
[27] = test system: UACC-903; assay: Induction of apoptosis in human UACC-903 cells assessed as increase in apoptotic cells after 24 hrs using annexin-V-PE/7-AAD double staining by flow cytometry; format: functional, cell-based; outline: as §2
[28] = test system: Mus musculus; assay: Systemic toxicity in Swiss Webster mouse assessed as mortality at 15 mg/kg, ip administered every day for 28 days; format: organism-based; design: dose 15 mg/kg, route intraperitoneal; conditions: in vivo, 672 h
Outline: (§3)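 Swiss Webster mice, n = 4 per group, dosed i.p. once daily for 28 days at 5, 7.5, 10 or 15 mg/kg body weight. Body weight recorded twice per week; deaths noted over the dosing period.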

[29] = test system: Mus musculus; assay: Systemic toxicity in Swiss Webster mouse assessed as weight loss at 10 mg/kg, ip administered every day for 28 days; format: organism-based; design: dose 10 mg/kg, route intraperitoneal; conditions: in vivo, 672 h; outline: as §3
[30] = test system: Mus musculus; assay: Systemic toxicity in Swiss Webster mouse assessed as mortality at 10 mg/kg, ip administered every day for 28 days; format: organism-based; design: dose 10 mg/kg, route intraperitoneal; conditions: in vivo, 672 h; outline: as §3
[31] = test system: UACC-903; assay: Antitumor activity against human UACC-903 cells xenografted in athymic Harlan Sprague-Dawley nude mouse assessed as reduction in tumor growth at 8.5 to 10 mg/kg, ip administered daily for 24 days measured after 21 days; format: functional; conditions: dose mg/kg 8.5-10; route intraperitoneal
Outline: (§4)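 Female athymic nude mice, 4–6 weeks old, received 5×10^6 UACC 903 cells s.c. in DMEM/10% FBS above both rib cages. After six days they were randomized at 5 mice/group, 2 tumors/mouse. Dosing was i.p. Mon/Wed/Fri, with one arm dosed daily; controls got DMSO vehicle. Tumor dimensions (calipers, mm³) and body weight were recorded three times weekly.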

[32] = test system: UACC-903; assay: Antitumor activity against human UACC-903 cells xenografted in athymic Harlan Sprague-Dawley nude mouse assessed as reduction in tumor growth at 8.5 to 10 mg/kg, ip administered thrice per week for 24 days measured after 21 days; format: functional; conditions: dose mg/kg 8.5-10; route intraperitoneal; outline: as §4
[33] = test system: Mus musculus; assay: Systemic toxicity in athymic Harlan Sprague-Dawley nude mouse xenografted with human UACC-903 cells assessed as reduction in body weight at 8.5 to 10 mg/kg, ip administered thrice a week for 24 days; format: organism-based; design: dose 8.5-10 mg/kg, route intraperitoneal; conditions: in vivo, 576 h; outline: as §4
[34] = test system: SK-MEL-37 (Homo sapiens); assay: Cytotoxicity against human SK-MEL-37 cells assessed as decrease in cell viability after 24 hrs by MTS assay
[35] = test system: SK-MEL-37 (Homo sapiens); assay: Cytotoxicity against human SK-MEL-37 cells assessed as decrease in cell viability after 72 hrs by MTS assay
[36] = test system: Mus musculus; assay: Systemic toxicity in athymic Harlan Sprague-Dawley nude mouse xenografted with human UACC-903 cells assessed as mortality at 10 mg/kg, ip administered daily for 28 days; format: organism-based; design: dose 10 mg/kg, route intraperitoneal; conditions: in vivo, 672 h
[37] = test system: UACC-903; assay: Antitumor activity against human UACC-903 cells xenografted in athymic Harlan Sprague-Dawley nude mouse assessed as reduction in tumor growth at 9.5 to 10.6 mg/kg, ip administered thrice per week for 24 days measured after 21 days; format: functional; conditions: dose mg/kg 9.5-10.6; route intraperitoneal; outline: as §4
[38] = test system: Mus musculus; assay: Systemic toxicity in athymic Harlan Sprague-Dawley nude mouse xenografted with human UACC-903 cells assessed as reduction in body weight at 9.5 to 10.6 mg/kg, ip administered thrice a week for 24 days; format: organism-based; design: dose 9.5-10.6 mg/kg, route intraperitoneal; conditions: in vivo, 576 h; outline: as §4
[39] = test system: Mus musculus; assay: Systemic toxicity in Swiss Webster mouse assessed as reduction in body weight at 10 mg/kg, ip administered daily for 28 days; design: scale not given: the % may be the effect or the level left; conditions: in vivo, 672 h

Structure (SMILES) | Activity [1] | Activity [2] | Activity [3] | Activity [4] | Activity [5] | Activity [6] | IC50 [7] [µM] | IC50 [8] [µM] | IC50 [9] [µM] | IC50 [10] [µM] | IC50 [11] [µM] | IC50 [12] [µM] | IC50 [13] [µM] | IC50 [14] [µM] | Activity [15] [%] | Activity [16] [%] | Activity [17] [%] | viability at 1 µM [18] [%] | Activity [19] [%] | Activity [20] [%] | other results
O=C1c2cccc3cccc(c23)C(=O)N1CCN=C=S | Dose-dependent effect | Dose-dependent effect | Dose-dependent effect | Dose-dependent effect | Dose-dependent effect | Dose-dependent effect | 11.3 | 7.93 | 5.93 | 9.41 | 8.04 | 5.05 | 2.2 | 6.04 | 12.4 | 4.96 | 6.41 | 76.3 | 19.4 | 7.96 | Activity [21]: 3.41%; viability at 5 µM [22]: 69.3%; Activity [23]: 22.1%; Activity [24]: 7.98%; Activity [25]: 5.59%; viability at 25 µM [26]: 64.3%; Activity [27]: Dose-dependent effect; Activity [28]: Toxic; Activity [29]: Non-toxic; Activity [30]: Non-toxic; growth inhibition (GI) [31]: 50%; growth inhibition (GI) [32]: 30%; Activity [33]: Non-toxic; Activity [34]: Dose-dependent effect; Activity [35]: Dose-dependent effect
N=C(N)SCCN1C(=O)c2cccc3cc([N+](=O)[O-])cc(c23)C1=O | Dose-dependent effect | Dose-dependent effect | Dose-dependent effect | Dose-dependent effect | Dose-dependent effect | Dose-dependent effect | 14.7 | 18.4 | 23.4 | 39.5 | 6.95 | 9.48 | 15 | 16.4 | 20.1 | 2.41 | 0.56 | 76.9 | 25.1 | 3.99 | Activity [21]: 0.43%; viability at 5 µM [22]: 70.4%; Activity [23]: 40.2%; Activity [24]: 12.3%; Activity [25]: 0.32%; viability at 25 µM [26]: 47.2%; Activity [27]: Dose-dependent effect; Activity [28]: Toxic; Activity [29]: Non-toxic; Activity [30]: Non-toxic; Activity [36]: Non-toxic; growth inhibition (GI) [37]: 20%; Activity [38]: Non-toxic; Activity [34]: Dose-dependent effect; Activity [35]: Dose-dependent effect; Activity [39]: 10%
N=C(N)SCCN1C(=O)c2cccc3cccc(c23)C1=O | Dose-dependent effect | Dose-dependent effect | Dose-dependent effect | Dose-dependent effect | Dose-dependent effect | Dose-dependent effect | 9.87 | 6.7 | 3.7 | 22.4 | 6.85 | 3.78 | 2.15 | 18.7 | 9.11 | 1.04 | 0.71 | 89.1 | 17.5 | 2.41 | Activity [21]: 0.42%; viability at 5 µM [22]: 79.7%; Activity [23]: 47.6%; Activity [24]: 9.64%; Activity [25]: 0.43%; viability at 25 µM [26]: 42.4%; Activity [27]: Dose-dependent effect; Activity [28]: Toxic; Activity [29]: Non-toxic; Activity [30]: Non-toxic; growth inhibition (GI) [37]: 20%; Activity [38]: Non-toxic; Activity [34]: Dose-dependent effect; Activity [35]: Dose-dependent effect

Reference: ChEMBL document CHEMBL1806370, “Development of novel naphthalimide derivatives and their evaluation as potential melanoma therapeutics” (Eur J Med Chem, 2011)
